# Results reported in ChEMBL document CHEMBL1156045, “Discovery of novel types of inhibitors of S-adenosylmethionine synthesis by virtual screening” (J Med Chem, 2009).
# The source made the active and inactive calls. The calls are words filed in the database; no cut-off is given here.
# What was measured:
# Escherichia coli [1] = test: Inhibition of Escherichia coli MAT assessed as incorporation of L-[methyl-14C]methionine into S-adenosyl-methionine at 1 mM after 5 to 10 mins by scintillation counting
# Procedure, shortened: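 Screen: E. coli MAT (0.25 μM) preincubated 20 min at room temperature with 1 mM compound (15% DMSO final) in Tris·Cl pH 8.0/KCl/MgCl2. 1.5 volumes of reagents added (final 0.1 mM ATP, 0.1 mM [14C]methionine, 10 mM MgCl2). Run 5 min at 25° C, stopped with 25 mM EDTA; AdoMet on P-81 filters counted.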
# [2] = Inhibition of Escherichia coli MAT assessed as incorporation of L-[methyl-14C]methionine into S-adenosyl-methionine after 5 to 10 mins by scintillation counting
# Procedure, shortened: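 Recombinant E. coli MAT (0.3 μM subunits) preincubated 20 min with inhibitor before substrates were added. Assay buffer was 50 mM Tris·Cl pH 8.0, 50 mM KCl, 10 mM MgCl2, 10 mM ATP and 0.5 mM L-[methyl-14C]methionine at 25 °C. Reactions were EDTA-quenched and AdoMet was captured on P-81 filters. Ki came from a nonlinear fit of fractional activity to the tight-binding equation.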
# Escherichia coli [3] = test: Inhibition of Escherichia coli MAT assessed as incorporation of L-[methyl-14C]methionine into S-adenosyl-methionine at 200 uM after 5 to 10 mins by scintillation counting in presence of ATP treated before addition of methionine
# Procedure, shortened: (§1)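 Onset of inhibition: 0.3 μM MAT subunits (0.3 μM inhibitor) or 10 μM enzyme (200 μM inhibitor) incubated in 50 mM Tris·Cl, 50 mM KCl, 10 mM MgCl2 with 10 mM ATP or 1 mM L-methionine where present. Aliquots diluted into assay reagents at set times; [methyl-14C]AdoMet on P-81 filters counted.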
# Escherichia coli [4] = test: Inhibition of Escherichia coli MAT assessed as incorporation of L-[methyl-14C]methionine into S-adenosyl-methionine at 200 uM after 5 to 10 mins by scintillation counting in presence of methionine treated before addition of ATP; procedure, shortened: as §1
# Escherichia coli [5] = test: Inhibition of Escherichia coli MAT assessed as time required to achieve half maximal enzyme inhibition at 200 uM after 5 to 10 mins by scintillation counting; procedure, shortened: as §1
# Escherichia coli [6] = test: Inhibition of Escherichia coli MAT assessed as lack of recovery of detectable enzyme activity at 0.3 uM up to 20 mins measured after 24 hrs of dialysis
# [7] = test system: Methanocaldococcus jannaschii; test: Inhibition of Methanococcus jannaschii MAT at 1 mM treated for 20 mins before addition of substrate
# Procedure, shortened: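 M. jannaschii MAT (0.3 μM) preincubated 20 min with 0.1–1.0 mM compound, then assayed as for E. coli enzyme (0.1 mM ATP, 0.1 mM [14C]methionine) at 37° C. [14C]AdoMet on P-81 filters counted.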
# Escherichia coli [8] = test: Antibacterial activity against Escherichia coli RP523 at 1 mM after overnight incubation by filter disk method; type: functional, organism-based
# Procedure, shortened: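 E. coli RP523 (hyperpermeable strain): ~30 μl overnight culture spread on LB agar; 5 mm filter disks soaked with 30 μl of 1 mM compound in DMSO, or DMSO control, placed on lawn. Zone of growth inhibition measured after overnight incubation at 37° C.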
# Saccharomyces cerevisiae = test: Antifungal activity against Saccharomyces cerevisiae RDY84 at 1 mM after overnight incubation by filter disk method; type: functional, organism-based
# Procedure, shortened: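 S. cerevisiae RDY84 (pdr1Δ pdr3Δ) lawn on YDP agar; 5 mm filter disk soaked with 1 mM compound in DMSO, or DMSO control, placed on freshly spread cells. Zone of growth inhibition measured after overnight incubation at 30° C.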
# NCI60 = test: Growth inhibition of human NCI60 cells up to 100 uM; type: functional, cell-based
# Procedure, shortened: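 Tested by NCI Developmental Therapeutics Program against the 60 tumour cell line panel in its standard protocol, concentrations up to 100 μM.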
SMILES,Activity (Escherichia coli [1]),Ki [2],Activity (Escherichia coli [3]),Activity (Escherichia coli [4]),Activity (Escherichia coli [5]),Activity (Escherichia coli [6]),inhibition [7],Activity (Escherichia coli [8]),Activity (Saccharomyces cerevisiae),growth inhibition (GI) (NCI60)
NS(=O)(=O)c1ccc(NC(=O)Nc2ccc(Cl)cc2[N+](=O)[O-])cc1,Active,6.9 nM,inactive,Active,20 min,Active,inactive,inactive,inactive,inactive
Cc1ccc(NC(=O)Nc2cccc(C(F)(F)F)c2)cc1NC(=O)Nc1cccc(C(F)(F)F)c1,inactive,–,–,–,–,–,–,–,–,–
